Cav3 T inh – blocks human Cav3.2 T-type calcium channel; B-score at 10 µM; 4% of 100,000 active; Cav3.2-expressing cells, Fluo-4 calcium fluorescence FDSS; hits give low values;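 active means single-dose well whose peak fluorescence ratio is a statistical outlier from its plate by either plate-standardised score or position-corrected B-score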
Rev-RRE block – inhibitors of HIV-1 Rev-RRE RNA interaction. P05866. Rev peptide-RRE RNA binding, FRET. inhibition, % at 8 µM. 0.79% of 97,000 active;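 active means inhibition above the screen-wide mean plus 3 SD, cut at about 35% in these data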
Target sequence (P05866 whole entry, looked up): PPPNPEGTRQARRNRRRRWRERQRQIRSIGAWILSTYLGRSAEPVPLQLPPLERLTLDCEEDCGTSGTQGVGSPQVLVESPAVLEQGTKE
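Test system: labelled RRE RNA duplex and labelled Rev peptide. Times: 5 min compound–RNA preincubation, then 15 min with peptide, 25 °C. Doses: single-dose 8 µM. Measured by: FRET, excitation 480 nm, emission 540 nm donor and 671 nm acceptor. Measure: % inhibition of FRET ratio versus controls.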
EphB4 ephrin blk – blocks human EphB4 binding to ephrin-B2. EphB4 LBD / TNYL-RAW-Alexa532 peptide, fluorescence polarization. AID 720. P54760. 0.15% of 97,000 active. inhibition, % at 7 µM;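 active means inhibition above the screen-wide mean inhibition plus 3 SD, cut at about 15% in these data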
DAT uptake mod – modulates human dopamine transporter uptake under cocaine; 1.3% of 110,000 active; LLC-PK1 hDAT cells, [14C]-dopamine uptake with cocaine IC80; actives deviate in either direction; B-score at 10 µM; Q01959;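 active means Z score or B-score, a plate-position-corrected score, falls beyond the plate's 99.7% confidence bounds, in either direction; inactive means both scores lie inside the 99.7% bounds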
Large screens that a line does not name were inactive; [ ] = remark or other dose. This is a sample that favours compounds with a hit; in the whole collection about 5.4% have one here.

CCN1CCc2c(sc(N)c2C#N)C1	Rev-RRE block 69
COc1ccc(-c2nc(Cn3c(SCc4ccccc4F)nc4ccncc43)c(C)o2)cc1	none
CCOc1ccc2nc(NC(=O)CN3CCC(n4nnc5cc(F)ccc54)CC3)sc2c1	DAT uptake mod 4.3
CNC(=O)c1[nH]cnc1C(=O)N[C@@H](Cc1ccccc1)C(=O)OCc1ccccc1	none (no result: Rev-RRE block, EphB4 ephrin blk)
CC(C)(C)NC(=O)CSc1nc(O)cc(=O)n1-c1ccccc1F	Rev-RRE block 53
Cc1ccc(C(=O)NCCc2csc(C)n2)cc1	DAT uptake mod 2.56
CCOC(=O)C(NC(=O)c1ccccc1)(N1CCOCC1)C(F)(F)F (stereo unspecified)	none
CC(C)NS(=O)(=O)c1ccc(OCC(=O)Nc2cccc3ccccc23)cc1	Cav3 T inh -3.6
CCC(C)(C)n1nnnc1CN(Cc1ccco1)Cc1cc2cc3c(cc2[nH]c1=O)OCO3	none
COc1ccc2c(c1)CCCC21NC(=O)NC1=O (stereo unspecified)	none
COc1cccc(C(=O)CSc2nnnn2C2CCCCC2)c1	none
COc1ccc(-n2nnnc2SCC(=O)NCc2ccco2)cc1OC	none
O=C(NCc1ccco1)C(c1cccs1)N(C(=O)C1COc2ccccc2O1)c1cccc(O)c1 (stereo unspecified)	Cav3 T inh -8.6
COc1cccc(C(c2nnnn2Cc2ccco2)N2CCN(c3cccc(C)c3C)CC2)c1OC (stereo unspecified)	Cav3 T inh -6.9
COc1cccc2c1C(=O)c1c(O)c3c(c(O)c1C2=O)C[C@@](O)(C(=O)CO)C[C@@H]3O[C@H]1C[C@H](N)[C@H](O)[C@H](C)O1	Cav3 T inh -5.7 (no result: Rev-RRE block, EphB4 ephrin blk)
CC1CC(C)CN(C(=O)c2ccccc2Nc2ccc(SC(F)F)cc2)C1 (stereo unspecified)	Cav3 T inh -4.2
COc1ccc(COC(=O)NNC(=O)c2ccccc2Cl)cc1	none
CCOC(=O)c1cccc(NC(=O)CSc2nnc(C)n2Cc2ccccc2)c1	DAT uptake mod 3.35
COc1ccc2[nH]c(=O)c(CN(CCc3ccccc3)Cc3nnnn3CC3CCCO3)cc2c1 (stereo unspecified)	none
Cc1ccc(-c2nnn(CC(=O)N(c3ccccc3F)C(C(=O)NCC3CCCO3)c3c[nH]c4ccccc34)n2)cc1 (stereo unspecified)	Cav3 T inh -7.07
NC(=O)c1c(NC(=O)CSc2nnc(-c3ccccc3)n2CC2CCCO2)sc2c1CCC2 (stereo unspecified)	DAT uptake mod 2.7
CCOC(=O)C1=C(C)N(Cc2ccccc2)C(=O)NC1c1ccc(OC)cc1 (stereo unspecified)	Cav3 T inh -5.8
COc1cc(OC)cc(-c2cc3nc(C)c(CCC(=O)NC(C)CCc4ccco4)c(C)n3n2)c1 (stereo unspecified)	none
CC(C)C(C)(C#N)NC(=O)CSc1nnc(-c2ccccc2)o1 (stereo unspecified)	none
Cc1c(CNC(=O)c2cnn3c2NC(c2ccc(Br)cc2)CC3C(F)(F)F)cnn1C (stereo unspecified)	DAT uptake mod 3.1
O=C(Nc1ccc(Cl)cc1)N1CCCC1	none
Cc1scc(C(=O)N/N=C/c2ccc(OCC(C)C)cc2)c1C	Cav3 T inh -4.34
CC(C)(C)n1nnnc1CN(Cc1ccco1)Cc1cc2cc3c(cc2[nH]c1=O)OCO3	DAT uptake mod 1.52
CCOC(=O)C1=C(C)NC(=O)NC1C(C)C (stereo unspecified)	none (no result: Rev-RRE block, EphB4 ephrin blk)
COc1ccccc1NC(=O)C1=C(C)NC(SCC(=O)c2ccccc2)=C(C#N)C1c1ccco1 (stereo unspecified)	none
Cc1cccc(C(=O)NCCc2csc(C)n2)c1	none
CCCCN(CCCC)c1nc2ccccc2nc1C(C#N)C(=O)NCCCOC (stereo unspecified)	Cav3 T inh -8.1
COc1ccc(-n2c(Cc3cccn3C)nnc2SCC(=O)Nc2ccc(F)cc2F)cc1	Cav3 T inh -8.4 (no result: Rev-RRE block, EphB4 ephrin blk)
COc1ccc(S(=O)(=O)NCCSc2ccc(C)cc2)cc1OC	none
Cc1ccc2[nH]c(=O)c(CN(CCc3ccccc3)Cc3nnnn3CC3CCCO3)cc2c1 (stereo unspecified)	Cav3 T inh -3.6
CCSc1nc2ccccc2n1Cc1ccccc1F	Cav3 T inh -4.97
O=C(COc1ccccc1)N1CCN(C(=O)c2cccs2)CC1	none (no result: Rev-RRE block, EphB4 ephrin blk)
CCOC(=O)c1ccc(COC(=O)c2cc3ccccc3oc2=O)o1	none
O=C(CCn1c(=O)oc2ccccc21)N1CCN(c2ccccc2Cl)CC1	Cav3 T inh -4.04, DAT uptake mod 3.45
O=C(NC1CCCCCC1)c1cccc(N2CCCC2=O)c1	none
O=C(CCn1c(=O)oc2ccccc21)N1CCCCCC1	none
CCCCn1c(/N=C/c2cc(OC)ccc2O)nc2ccccc21	DAT uptake mod 2.7
COc1cc(CCN2C(=O)c3cccc4cccc(c34)C2=O)c(S(=O)(=O)NCCCO)cc1OC	none
Cc1nc(N2CCN(C(=O)COc3ccccc3)CC2)c2c(C)c(C)sc2n1	Cav3 T inh -3.95
Fc1ccc(Sc2cc(Cl)c(-c3ccccc3)nn2)cc1	EphB4 ephrin blk 20.0
CCOC(=O)/C=C1\SCC(=O)N1CC(=O)Nc1ccc2c(c1)CCC2	none
CCOc1ccc(OCC)c(NC(=O)CSc2nc3c(c(=O)n(C)c(=O)n3C)n2C(C)C)c1	DAT uptake mod 3
Cc1cccc(NC(=O)c2cc(S(=O)(=O)c3ccccc3)ccc2Cl)c1	Cav3 T inh -5.6
CC1CCN(C(=O)CSc2nc3ccccc3c(=O)n2Cc2ccc3c(c2)OCO3)CC1	Cav3 T inh -4.9
Cc1ccc(S(=O)(=O)N/N=C\c2cc([N+](=O)[O-])ccc2Cl)cc1	none
Cc1cc(C=O)c2c(c1)C=CC1(Oc3ccccc3C(=O)N1C)O2 (stereo unspecified)	none (no result: Cav3 T inh, DAT uptake mod)
CCn1c(Cc2ccc(OC)cc2)nnc1SCC(=O)Nc1cccc(C(=O)OC)c1	none
COc1ccc(S(=O)(=O)N2CCC(C(=O)N3CCc4ccccc4C3)CC2)cc1C	Cav3 T inh -5
Cc1ccc(C=Nc2ccc(N(C)C)cc2)o1	none
O=C(Nc1ccccc1OC(F)F)c1ccc(Br)o1	DAT uptake mod -2.5 (no result: Cav3 T inh)
COc1ccc(NC(=S)NC(NC(=O)c2ccc(Cl)cc2Cl)C(Cl)(Cl)Cl)c([N+](=O)[O-])c1 (stereo unspecified)	Cav3 T inh -5.08
COc1ccc(-n2c(Cc3cccn3C)nnc2SCC(=O)NCCc2ccccc2)cc1	none
COC(=O)c1ccccc1NC1=C/C(=N\S(=O)(=O)c2cccs2)c2ccccc2C1=O	DAT uptake mod -3
N#CC(C#N)C(c1ccsc1)c1c(-c2ccccc2)[nH][nH]c1=O (stereo unspecified)	none
CC(=O)C1=C(C)NC(SCC(=O)c2ccc(C)cc2)=C(C#N)C1c1ccco1 (stereo unspecified)	Cav3 T inh -5.04

High-throughput results deposited in PubChem BioAssay by several laboratories.
